Source: ChEMBL document CHEMBL4257569, “Novel KV7 ion channel openers for the treatment of epilepsy and implications for detrusor tissue contraction” (Bioorg Med Chem Lett, 2018)
≈ marks a conversion by molar mass, not a printed value. Calls of active or inactive are those of the source.

Assays:
[1] = molecular target: T1, Potassium voltage-gated channel subfamily KQT member 4 (Homo sapiens, UniProt P56696); assay: Activation of human Kv7.4 by patch clamp method
T1 sequence (P56696 whole entry): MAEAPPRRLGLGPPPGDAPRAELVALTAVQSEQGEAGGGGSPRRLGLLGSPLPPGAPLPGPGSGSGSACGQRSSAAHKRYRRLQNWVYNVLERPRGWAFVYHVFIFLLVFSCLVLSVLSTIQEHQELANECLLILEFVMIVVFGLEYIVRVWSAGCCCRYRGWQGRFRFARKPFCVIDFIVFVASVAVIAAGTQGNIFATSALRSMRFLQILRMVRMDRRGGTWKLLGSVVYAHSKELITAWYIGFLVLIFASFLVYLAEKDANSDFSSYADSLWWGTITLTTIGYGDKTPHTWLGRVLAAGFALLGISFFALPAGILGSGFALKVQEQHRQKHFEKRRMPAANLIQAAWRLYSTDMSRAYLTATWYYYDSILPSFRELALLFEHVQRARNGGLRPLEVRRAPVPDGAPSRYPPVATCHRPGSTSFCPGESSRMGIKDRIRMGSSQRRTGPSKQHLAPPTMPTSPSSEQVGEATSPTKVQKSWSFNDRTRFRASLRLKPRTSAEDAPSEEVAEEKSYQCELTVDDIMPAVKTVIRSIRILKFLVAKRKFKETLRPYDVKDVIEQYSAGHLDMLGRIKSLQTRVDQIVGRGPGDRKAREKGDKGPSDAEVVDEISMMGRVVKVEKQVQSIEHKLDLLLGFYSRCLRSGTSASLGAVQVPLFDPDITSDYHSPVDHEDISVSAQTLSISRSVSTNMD

[2] = molecular target: Voltage-gated potassium channel, KQT; KCNQ2(Kv7.2)/KCNQ3(Kv7.3) (Homo sapiens, UniProt O43525+O43526); assay: Activation of human Kv7.2/7.3 by patch clamp method
How it was run: (§1)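 Kv7.2/7.3 EC50s were measured on the IonWorks Quattro (IWQ) automated patch-clamp platform. Efficacy is expressed as % of the maximal response to the reference opener ML213.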

[3] = Kinetic aqueous solubility of the compound by CAD or CLND method; type: physicochemical; conditions: buffer; read-out: Kinetic_solubility
[4] = molecular target: Voltage-gated potassium channel KCNQ3/KCNQ5 (Homo sapiens, UniProt O43525+Q9NR82); assay: Activation of human Kv7.3/7.5 by patch clamp method
P-gp = assay: Substrate activity at P-gp (unknown origin) assessed as efflux ratio; type: ADME; conditions: human, not told
[5] = molecular target: T2, Voltage-gated potassium channel, KQT; KCNQ2(Kv7.2)/KCNQ3(Kv7.3) (Homo sapiens) (UniProt O43526+O43525); assay: Activation of human Kv7.2/7.3 by patch clamp method relative to ML213; how it was run: as §1
[6] = Activation of human Kv7.2 W236L mutant/Kv7.3 W265L mutant expressed in CHO cells assessed as 86Rb efflux at 0.001 to 100 uM after 10 mins by microbeta liquid scintillation counting analysis; type: cell-based
[7] = molecular target: T2, Voltage-gated potassium channel, KQT; KCNQ2(Kv7.2)/KCNQ3(Kv7.3) (Homo sapiens); assay: Activation of human wild type Kv7.2/7.3 expressed in CHO cells assessed as 86Rb efflux at 0.001 to 100 uM after 10 mins by microbeta liquid scintillation counting analysis; type: cell-based
[8] = molecular target: T2, Voltage-gated potassium channel, KQT; KCNQ2(Kv7.2)/KCNQ3(Kv7.3) (Homo sapiens); assay: Activation of human Kv7.2/7.3 assessed as difference in G-V midpoint between pre-compound and post-compound conditions at 3 uM at -90 mV holding potential by QPatch method; type: protein-complex assay
[9] = Clearance in iv dosed mouse; type: ADME, organism-based; conditions: in vivo
[10] = molecular target: T2, Voltage-gated potassium channel, KQT; KCNQ2(Kv7.2)/KCNQ3(Kv7.3) (Homo sapiens); assay: Activation of human Kv7.2/7.3 assessed as difference in G-V midpoint between pre-compound and post-compound conditions at 0.048 uM at -90 mV holding potential by QPatch method; type: protein-complex assay
Mus musculus [11] = assay: Toxicity in CD-1 mouse at 10 to 60 mg/kg, po by rotarod test; type: organism-based; conditions: in vivo
Mus musculus [12] = assay: Anti-seizure activity in CD-1 mouse assessed as increase in seizure threshold at 10 to 60 mg/kg, po by maximal electroshock-threshold test; type: functional, organism-based
[13] = Ratio of drug level in brain to blood of iv dosed mouse; type: ADME, organism-based; conditions: brain and blood
[14] = molecular target: T2, Voltage-gated potassium channel, KQT; KCNQ2(Kv7.2)/KCNQ3(Kv7.3) (Homo sapiens); assay: Activation of human Kv7.2/7.3 assessed as difference in G-V midpoint between pre-compound and post-compound conditions at 0.24 uM at -90 mV holding potential by QPatch method; type: protein-complex assay
[15] = molecular target: T2, Voltage-gated potassium channel, KQT; KCNQ2(Kv7.2)/KCNQ3(Kv7.3) (Homo sapiens); assay: Activation of human Kv7.2/7.3 assessed as difference in G-V midpoint between pre-compound and post-compound conditions at 1.2 uM at -90 mV holding potential by QPatch method; type: protein-complex assay
[16] = molecular target: T2, Voltage-gated potassium channel, KQT; KCNQ2(Kv7.2)/KCNQ3(Kv7.3) (Homo sapiens); assay: Activation of human Kv7.2/7.3 assessed as difference in G-V midpoint between pre-compound and post-compound conditions at 6 uM at -90 mV holding potential by QPatch method; type: protein-complex assay
[17] = Activation of Kv7 from rat cortical neurons assessed as reduction in spontaneous neuronal firing activity after 15 mins by multi-electrode array method; conditions: 0.25 h
[18] = molecular target: T2, Voltage-gated potassium channel, KQT; KCNQ2(Kv7.2)/KCNQ3(Kv7.3) (Homo sapiens); assay: Activation of human Kv7.2/7.3 assessed as difference in G-V midpoint between pre-compound and post-compound conditions at 30 uM at -90 mV holding potential by QPatch method; type: protein-complex assay
Mus musculus [19] = assay: Dose normalized AUC (0 to t) in iv dosed mouse; type: ADME, organism-based; conditions: in vivo
[20] = Clearance in human liver microsomes; type: ADME, microsome
[21] = molecular target: T2, Voltage-gated potassium channel, KQT; KCNQ2(Kv7.2)/KCNQ3(Kv7.3) (Homo sapiens); assay: Activation of human Kv7.2/7.3 assessed as difference in G-V midpoint between pre-compound and post-compound conditions at 0.08 uM at -90 mV holding potential by QPatch method; type: protein-complex assay
[22] = molecular target: T2, Voltage-gated potassium channel, KQT; KCNQ2(Kv7.2)/KCNQ3(Kv7.3) (Homo sapiens); assay: Activation of human Kv7.2/7.3 assessed as difference in G-V midpoint between pre-compound and post-compound conditions at 0.016 uM at -90 mV holding potential by QPatch method; type: protein-complex assay
Mus musculus [23] = assay: Anti-seizure activity in CD-1 mouse model of pentylenetetrazol-induced tonic seizures assessed as effect on time to onset of seizure at 10 to 60 mg/kg, po; type: functional, organism-based
[24] = molecular target: T2, Voltage-gated potassium channel, KQT; KCNQ2(Kv7.2)/KCNQ3(Kv7.3) (Homo sapiens); assay: Activation of human Kv7.2/7.3 assessed as difference in G-V midpoint between pre-compound and post-compound conditions at 10 uM at -90 mV holding potential by QPatch method; type: protein-complex assay
[25] = molecular target: T2, Voltage-gated potassium channel, KQT; KCNQ2(Kv7.2)/KCNQ3(Kv7.3) (Homo sapiens); assay: Activation of human Kv7.2/7.3 assessed as difference in G-V midpoint between pre-compound and post-compound conditions at 2 uM at -90 mV holding potential by QPatch method; type: protein-complex assay
Mus musculus [26] = assay: Anti-seizure activity in CD-1 mouse model of pentylenetetrazol-induced clonic seizures assessed as effect on time to onset of seizure at 10 to 60 mg/kg, po; type: functional, organism-based
[27] = molecular target: T2, Voltage-gated potassium channel, KQT; KCNQ2(Kv7.2)/KCNQ3(Kv7.3) (Homo sapiens); assay: Activation of human Kv7.2/7.3 assessed as difference in G-V midpoint between pre-compound and post-compound conditions at 0.4 uM at -90 mV holding potential by QPatch method; type: protein-complex assay
[28] = Inhibition of carbachol-induced contraction in human bladder at 10 uM; type: tissue-based, Urinary bladder

Sequence of Voltage-gated potassium channel KCNQ3/KCNQ5 (O43525 whole entry): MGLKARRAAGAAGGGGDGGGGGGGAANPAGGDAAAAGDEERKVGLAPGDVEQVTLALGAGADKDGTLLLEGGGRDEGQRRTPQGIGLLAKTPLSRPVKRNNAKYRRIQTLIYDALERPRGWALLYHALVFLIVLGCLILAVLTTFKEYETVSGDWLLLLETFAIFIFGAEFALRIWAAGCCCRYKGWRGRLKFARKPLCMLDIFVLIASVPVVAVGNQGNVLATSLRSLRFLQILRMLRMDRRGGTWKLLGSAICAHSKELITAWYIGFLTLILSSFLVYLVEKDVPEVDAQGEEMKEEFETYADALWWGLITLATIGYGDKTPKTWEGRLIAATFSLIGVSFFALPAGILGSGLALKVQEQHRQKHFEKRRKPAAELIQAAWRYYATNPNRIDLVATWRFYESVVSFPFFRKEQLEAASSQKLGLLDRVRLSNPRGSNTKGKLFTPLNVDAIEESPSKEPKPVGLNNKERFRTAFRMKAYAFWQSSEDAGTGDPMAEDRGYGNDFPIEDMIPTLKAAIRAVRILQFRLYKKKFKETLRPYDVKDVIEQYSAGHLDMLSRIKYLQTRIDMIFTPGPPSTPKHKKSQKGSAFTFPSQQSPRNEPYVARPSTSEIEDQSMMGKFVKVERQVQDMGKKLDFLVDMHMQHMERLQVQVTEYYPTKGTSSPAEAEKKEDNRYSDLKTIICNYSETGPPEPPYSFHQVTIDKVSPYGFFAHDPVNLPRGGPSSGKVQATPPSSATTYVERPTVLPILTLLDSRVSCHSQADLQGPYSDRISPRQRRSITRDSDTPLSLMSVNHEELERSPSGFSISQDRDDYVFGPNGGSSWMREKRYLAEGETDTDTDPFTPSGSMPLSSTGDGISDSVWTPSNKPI
Sequence of Voltage-gated potassium channel KCNQ3/KCNQ5 (Q9NR82 whole entry): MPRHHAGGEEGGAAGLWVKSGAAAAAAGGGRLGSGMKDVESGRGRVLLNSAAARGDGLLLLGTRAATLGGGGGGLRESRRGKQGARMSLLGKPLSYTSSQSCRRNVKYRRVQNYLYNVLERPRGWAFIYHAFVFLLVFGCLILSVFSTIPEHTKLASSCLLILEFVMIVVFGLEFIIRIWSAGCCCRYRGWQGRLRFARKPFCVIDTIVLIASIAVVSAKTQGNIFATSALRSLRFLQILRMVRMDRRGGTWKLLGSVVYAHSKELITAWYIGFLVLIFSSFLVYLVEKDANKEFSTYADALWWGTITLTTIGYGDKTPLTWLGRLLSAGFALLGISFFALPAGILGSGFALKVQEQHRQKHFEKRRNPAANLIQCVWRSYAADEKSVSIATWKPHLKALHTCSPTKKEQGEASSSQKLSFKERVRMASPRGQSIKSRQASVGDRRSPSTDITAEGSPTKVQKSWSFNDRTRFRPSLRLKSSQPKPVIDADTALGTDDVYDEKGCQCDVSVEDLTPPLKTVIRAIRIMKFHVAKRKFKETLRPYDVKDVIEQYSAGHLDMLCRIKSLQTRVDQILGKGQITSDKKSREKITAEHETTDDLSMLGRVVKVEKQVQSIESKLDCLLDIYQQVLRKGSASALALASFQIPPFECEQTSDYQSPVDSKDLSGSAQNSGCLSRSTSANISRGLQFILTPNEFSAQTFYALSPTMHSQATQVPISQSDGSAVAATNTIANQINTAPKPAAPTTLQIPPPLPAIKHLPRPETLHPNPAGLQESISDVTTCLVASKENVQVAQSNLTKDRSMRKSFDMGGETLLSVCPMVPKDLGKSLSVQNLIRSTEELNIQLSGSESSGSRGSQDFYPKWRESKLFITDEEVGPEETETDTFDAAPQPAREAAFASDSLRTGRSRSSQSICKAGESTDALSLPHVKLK
Sequence of Voltage-gated potassium channel, KQT; KCNQ2(Kv7.2)/KCNQ3(Kv7.3) (O43526 whole entry): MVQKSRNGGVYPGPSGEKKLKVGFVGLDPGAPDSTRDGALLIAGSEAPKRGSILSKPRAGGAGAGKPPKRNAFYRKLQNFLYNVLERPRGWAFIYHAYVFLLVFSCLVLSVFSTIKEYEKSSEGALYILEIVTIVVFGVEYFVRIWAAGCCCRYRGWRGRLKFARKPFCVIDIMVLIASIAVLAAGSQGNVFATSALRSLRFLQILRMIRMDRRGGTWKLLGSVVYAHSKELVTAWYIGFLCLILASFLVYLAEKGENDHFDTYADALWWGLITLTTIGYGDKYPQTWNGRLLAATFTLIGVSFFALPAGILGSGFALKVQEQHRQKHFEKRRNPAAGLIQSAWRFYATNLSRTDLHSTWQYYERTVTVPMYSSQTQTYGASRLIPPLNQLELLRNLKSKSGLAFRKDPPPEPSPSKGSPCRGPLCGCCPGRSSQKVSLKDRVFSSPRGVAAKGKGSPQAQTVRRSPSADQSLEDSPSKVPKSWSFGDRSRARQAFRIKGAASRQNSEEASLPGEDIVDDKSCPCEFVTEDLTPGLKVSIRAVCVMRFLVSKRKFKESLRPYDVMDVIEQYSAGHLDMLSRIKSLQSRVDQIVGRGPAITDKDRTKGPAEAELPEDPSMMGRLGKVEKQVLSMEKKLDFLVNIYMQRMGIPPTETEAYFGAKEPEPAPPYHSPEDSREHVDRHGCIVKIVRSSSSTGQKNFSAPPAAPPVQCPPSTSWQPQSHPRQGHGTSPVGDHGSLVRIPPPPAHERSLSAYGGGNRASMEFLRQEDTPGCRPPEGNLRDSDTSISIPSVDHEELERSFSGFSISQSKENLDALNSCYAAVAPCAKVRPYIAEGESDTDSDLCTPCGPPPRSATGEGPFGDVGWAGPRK
Sequence of Voltage-gated potassium channel, KQT; KCNQ2(Kv7.2)/KCNQ3(Kv7.3) (O43525 whole entry): as the sequence (O43525 whole entry) above

Row | Structure (SMILES) | EC50 [1] | EC50 [2] | solubility kinetic [3] | EC50 [4] | efflux ratio (P-gp) | %max [5] | Activity [6] | Activity [7] | other results
1 | O=C(N[C@@H](CO)c1cccc(C(F)(F)F)c1)[C@H]1CC(F)(F)CC[C@@H]1c1ccccc1 | 20 nM | 50 to 80 nM | 119 µM (≈ 50.9 µg/mL) | 250 nM | < 2 | 96% | – | – | –
2 | C[C@H](NC(=O)[C@H]1CCCC[C@@H]1c1ccccc1)c1ccccc1 | – | 250 nM | 57 µM (≈ 17.5 µg/mL) | – | < 2 | 115% | > 30 µM | 0.1 µM | –
3 | Cc1cc(C)c(NC(=O)C2CC3CCC2C3)c(C)c1 (stereo unspecified) | 1600 nM | 40 nM | – | 500 nM | – | – | > 11 µM | 0.04 µM | V1/2 [8]: 24.7 to 28.4 mV
4 | O=C(N[C@@H](CO)c1ccccc1)[C@H]1CC(F)(F)CC[C@@H]1c1ccccc1 | – | 1300 nM | 332 µM (≈ 119 µg/mL) | – | < 2 | 108% | – | – | –
5 | C[C@H](NC(=O)[C@H]1CC(F)(F)CC[C@@H]1c1ccccc1)c1ccccc1 | 4000 nM | 200 to 400 nM | 25 µM (≈ 8.59 µg/mL) | 400 nM | < 2 | 140% | – | – | –
6 | O=C(N[C@@H](CO)c1cccc(Cl)c1)[C@H]1CC(F)(F)CC[C@@H]1c1ccccc1 | 100 nM | 100 to 300 nM | 318 µM (≈ 125 µg/mL) | 360 nM | < 2 | 141% | – | – | clearance [9]: 48 mL/min/kg; V1/2 [10]: 1.8 mV; Activity (Mus musculus [11]): Non-Toxic; Activity (Mus musculus [12]): Dose-dependent effect; Kp [13]: 0.8; V1/2 [14]: 10.2 mV; V1/2 [15]: 21 mV; V1/2 [16]: 29.5 mV; IC50 [17]: 280 nM; V1/2 [18]: 27.8 mV; AUCt/dose (Mus musculus [19]): 0.51 µg·h/mL
7 | O=C(N[C@@H](CO)c1ccccc1)[C@H]1CCCC[C@@H]1c1ccccc1 | – | 790 nM | 455 µM (≈ 147 µg/mL) | – | < 2 | 165% | – | – | –
8 | CS(=O)(=O)c1cccc([C@H](CO)NC(=O)c2cc(C(F)(F)F)ccc2Oc2ccccc2)c1 | – | 80 nM | 11 µM (≈ 5.27 µg/mL) | – | < 2 | 77% | – | – | –
9 | O=C(Nc1ccc(Cl)nc1)c1ccc(F)c(F)c1 | > 10000 nM | 460 nM | – | > 10000 nM | – | – | 0.43 to 1.81 µM | 0.46 µM | Activity (Mus musculus [11]): Non-Toxic; Activity (Mus musculus [12]): Dose-dependent effect
10 | CS(=O)(=O)c1cccc(CNC(=O)c2cc(C(F)(F)F)ccc2Sc2ccccc2)c1 | – | 200 nM | 34 µM (≈ 15.8 µg/mL) | – | < 2 | 175% | > 30 µM | 0.02 µM | CLH [20]: > 3 mL/min/g
11 | CS(=O)(=O)c1cccc(CNC(=O)c2cc(S(F)(F)(F)(F)F)ccc2Oc2ccccc2)c1 | – | 80 nM | 7 µM (≈ 3.55 µg/mL) | – | < 2 | 185% | – | – | –
12 | C[C@H](NC(=O)c1cc(F)c(F)cc1Oc1ccccc1)c1cccc(S(C)(=O)=O)c1 | 160 nM | 130 to 200 nM | 145 µM (≈ 62.6 µg/mL) | 200 nM | < 2 | 132% | – | – | clearance [9]: 31 mL/min/kg; Activity (Mus musculus [11]): Non-Toxic; Activity (Mus musculus [12]): Dose-dependent effect; Kp [13]: 1.3; V1/2 [21]: 5.1 mV; V1/2 [22]: 0.4 mV; Activity (Mus musculus [23]): Active; V1/2 [24]: 26.8 mV; IC50 [17]: 110 nM; V1/2 [25]: 23.1 mV; Activity (Mus musculus [26]): Active; AUCt/dose (Mus musculus [19]): 0.33 µg·h/mL; V1/2 [27]: 14.3 mV
13 | C[C@H](NC(=O)c1cc(C(F)(F)F)ccc1Oc1ccccc1)c1cccc(S(C)(=O)=O)c1 | – | 40 nM | 57 µM (≈ 26.4 µg/mL) | – | < 2 | 134% | – | – | –
14 | CS(=O)(=O)c1cccc([C@H](CO)NC(=O)c2cc(S(F)(F)(F)(F)F)ccc2Oc2ccccc2)c1 | > 10000 nM | 20 to 60 nM | 121 µM (≈ 65 µg/mL) | 80 nM | < 2 | 101% | – | – | inhibition (INH) [28]: Not Active; Activity (Mus musculus [23]): Active; Activity (Mus musculus [26]): Active
15 | CCOC(=O)Nc1ccc(NCc2ccc(F)cc2)cc1N | – | – | – | – | – | – | > 30 µM | 0.32 µM | –
16 | CS(=O)(=O)c1cccc(CNC(=O)c2cc(C(F)(F)F)ccc2Oc2ccccc2)c1 | – | 160 nM | 23 µM (≈ 10.3 µg/mL) | – | < 2 | 245% | > 30 µM | 0.05 µM | –
